# Results taken from paper PMC12166256 (Clinical Pharmacology and Therapeutics, 2025).
# Experiment: SAD study: safety and tolerability
# Assay type: in vivo, human
# Conditions: for Abdominal pain TEAE, events / Abdominal pain TEAE, participants / Any event TEAE, events / Any event TEAE, participants / Diarrhea TEAE, events / Diarrhea TEAE, participants / Dysgeusia TEAE, events / Dysgeusia TEAE, participants / Gastrointestinal disorders TEAE, events / Gastrointestinal disorders TEAE, participants / Headache TEAE, events / Headache TEAE, participants / Hypoaesthesia oral TEAE, events / Hypoaesthesia oral TEAE, participants / Infections and infestations TEAE, events / Infections and infestations TEAE, participants / Insomnia TEAE, events / Insomnia TEAE, participants / Nasopharyngitis TEAE, events / Nasopharyngitis TEAE, participants / Nervous system disorders TEAE, events / Nervous system disorders TEAE, participants / Psychiatric disorders TEAE, events / Psychiatric disorders TEAE, participants / Rash TEAE, events / Rash TEAE, participants / Skin and subcutaneous tissue disorders TEAE, events / Skin and subcutaneous tissue disorders TEAE, participants / Tooth infection TEAE, events / Tooth infection TEAE, participants: N = 6
# Outline: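 Healthy males aged 18–55 with BMI 18–30 kg/m² were followed through dosing and a 6–8-day follow-up. Checks: physical examination, clinical laboratory tests, vital signs and 12-lead ECG, with adverse events coded in MedDRA. Events of special interest: ALT ≥2×ULN, QTcF ≥500 ms, Grade ≥2 photosensitivity, symptomatic overdose. Treatment-emergent events were summarised descriptively by organ class, preferred term and dose level for all exposed participants.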
compound,measurement,setting,value
CN1C(=O)c2cccc(OC(F)F)c2[C@H]2C[C@@H]1c1nc3ccc(-c4cnc(C5(N)CCC5)nc4)cc3n12 [Balinatunfib],"Grade ≥ 3 TEAE, treatment-emergent SAEs, TEAEs leading to discontinuation, AESIs",SAD,No participants
same,"Abdominal pain TEAE, events",SAD 5 mg,0
same,"Abdominal pain TEAE, participants",SAD 5 mg,0 n (%)
same,"Any event TEAE, events",SAD 5 mg,0
same,"Any event TEAE, participants",SAD 5 mg,0 n (%)
same,"Diarrhea TEAE, events",SAD 5 mg,0
same,"Diarrhea TEAE, participants",SAD 5 mg,0 n (%)
same,"Dysgeusia TEAE, events",SAD 5 mg,0
same,"Dysgeusia TEAE, participants",SAD 5 mg,0 n (%)
same,"Gastrointestinal disorders TEAE, events",SAD 5 mg,0
same,"Gastrointestinal disorders TEAE, participants",SAD 5 mg,0 n (%)
same,"Headache TEAE, events",SAD 5 mg,0
same,"Headache TEAE, participants",SAD 5 mg,0 n (%)
same,"Hypoaesthesia oral TEAE, events",SAD 5 mg,0
same,"Hypoaesthesia oral TEAE, participants",SAD 5 mg,0 n (%)
same,"Infections and infestations TEAE, events",SAD 5 mg,0
same,"Infections and infestations TEAE, participants",SAD 5 mg,0 n (%)
same,"Insomnia TEAE, events",SAD 5 mg,0
same,"Insomnia TEAE, participants",SAD 5 mg,0 n (%)
same,"Nasopharyngitis TEAE, events",SAD 5 mg,0
same,"Nasopharyngitis TEAE, participants",SAD 5 mg,0 n (%)
same,"Nervous system disorders TEAE, events",SAD 5 mg,0
same,"Nervous system disorders TEAE, participants",SAD 5 mg,0 n (%)
same,"Psychiatric disorders TEAE, events",SAD 5 mg,0
same,"Psychiatric disorders TEAE, participants",SAD 5 mg,0 n (%)
same,"Rash TEAE, events",SAD 5 mg,0
same,"Rash TEAE, participants",SAD 5 mg,0 n (%)
same,"Skin and subcutaneous tissue disorders TEAE, events",SAD 5 mg,0
same,"Skin and subcutaneous tissue disorders TEAE, participants",SAD 5 mg,0 n (%)
same,"Tooth infection TEAE, events",SAD 5 mg,0
same,"Tooth infection TEAE, participants",SAD 5 mg,0 n (%)
same,"Abdominal pain TEAE, events",SAD 20 mg,0
same,"Abdominal pain TEAE, participants",SAD 20 mg,0 n (%)
same,"Any event TEAE, events",SAD 20 mg,0
same,"Any event TEAE, participants",SAD 20 mg,0 n (%)
same,"Diarrhea TEAE, events",SAD 20 mg,0
same,"Diarrhea TEAE, participants",SAD 20 mg,0 n (%)
same,"Dysgeusia TEAE, events",SAD 20 mg,0
same,"Dysgeusia TEAE, participants",SAD 20 mg,0 n (%)
same,"Gastrointestinal disorders TEAE, events",SAD 20 mg,0
same,"Gastrointestinal disorders TEAE, participants",SAD 20 mg,0 n (%)
same,"Headache TEAE, events",SAD 20 mg,0
same,"Headache TEAE, participants",SAD 20 mg,0 n (%)
same,"Hypoaesthesia oral TEAE, events",SAD 20 mg,0
same,"Hypoaesthesia oral TEAE, participants",SAD 20 mg,0 n (%)
same,"Infections and infestations TEAE, events",SAD 20 mg,0
same,"Infections and infestations TEAE, participants",SAD 20 mg,0 n (%)
same,"Insomnia TEAE, events",SAD 20 mg,0
same,"Insomnia TEAE, participants",SAD 20 mg,0 n (%)
same,"Nasopharyngitis TEAE, events",SAD 20 mg,0
same,"Nasopharyngitis TEAE, participants",SAD 20 mg,0 n (%)
same,"Nervous system disorders TEAE, events",SAD 20 mg,0
same,"Nervous system disorders TEAE, participants",SAD 20 mg,0 n (%)
same,"Psychiatric disorders TEAE, events",SAD 20 mg,0
same,"Psychiatric disorders TEAE, participants",SAD 20 mg,0 n (%)
same,"Rash TEAE, events",SAD 20 mg,0
same,"Rash TEAE, participants",SAD 20 mg,0 n (%)
same,"Skin and subcutaneous tissue disorders TEAE, events",SAD 20 mg,0
same,"Skin and subcutaneous tissue disorders TEAE, participants",SAD 20 mg,0 n (%)
same,"Tooth infection TEAE, events",SAD 20 mg,0
same,"Tooth infection TEAE, participants",SAD 20 mg,0 n (%)
same,"Abdominal pain TEAE, events",SAD 60 mg,0
same,"Abdominal pain TEAE, participants",SAD 60 mg,0 n (%)
same,"Any event TEAE, events",SAD 60 mg,1
same,"Any event TEAE, participants",SAD 60 mg,1 (16.7) n (%)
same,"Diarrhea TEAE, events",SAD 60 mg,0
same,"Diarrhea TEAE, participants",SAD 60 mg,0 n (%)
same,"Dysgeusia TEAE, events",SAD 60 mg,0
same,"Dysgeusia TEAE, participants",SAD 60 mg,0 n (%)
same,"Gastrointestinal disorders TEAE, events",SAD 60 mg,0
same,"Gastrointestinal disorders TEAE, participants",SAD 60 mg,0 n (%)
same,"Headache TEAE, events",SAD 60 mg,0
same,"Headache TEAE, participants",SAD 60 mg,0 n (%)
same,"Hypoaesthesia oral TEAE, events",SAD 60 mg,0
same,"Hypoaesthesia oral TEAE, participants",SAD 60 mg,0 n (%)
same,"Infections and infestations TEAE, events",SAD 60 mg,1
same,"Infections and infestations TEAE, participants",SAD 60 mg,1 (16.7) n (%)
same,"Insomnia TEAE, events",SAD 60 mg,0
same,"Insomnia TEAE, participants",SAD 60 mg,0 n (%)
same,"Nasopharyngitis TEAE, events",SAD 60 mg,0
same,"Nasopharyngitis TEAE, participants",SAD 60 mg,0 n (%)
same,"Nervous system disorders TEAE, events",SAD 60 mg,0
same,"Nervous system disorders TEAE, participants",SAD 60 mg,0 n (%)
same,"Psychiatric disorders TEAE, events",SAD 60 mg,0
same,"Psychiatric disorders TEAE, participants",SAD 60 mg,0 n (%)
same,"Rash TEAE, events",SAD 60 mg,0
same,"Rash TEAE, participants",SAD 60 mg,0 n (%)
same,"Skin and subcutaneous tissue disorders TEAE, events",SAD 60 mg,0
same,"Skin and subcutaneous tissue disorders TEAE, participants",SAD 60 mg,0 n (%)
same,"Tooth infection TEAE, events",SAD 60 mg,1
same,"Tooth infection TEAE, participants",SAD 60 mg,1 (16.7) n (%)
same,"Abdominal pain TEAE, events",SAD 180 mg,0
same,"Abdominal pain TEAE, participants",SAD 180 mg,0 n (%)
same,"Any event TEAE, events",SAD 180 mg,0
same,"Any event TEAE, participants",SAD 180 mg,0 n (%)
same,"Diarrhea TEAE, events",SAD 180 mg,0
same,"Diarrhea TEAE, participants",SAD 180 mg,0 n (%)
same,"Dysgeusia TEAE, events",SAD 180 mg,0
same,"Dysgeusia TEAE, participants",SAD 180 mg,0 n (%)
same,"Gastrointestinal disorders TEAE, events",SAD 180 mg,0
same,"Gastrointestinal disorders TEAE, participants",SAD 180 mg,0 n (%)
same,"Headache TEAE, events",SAD 180 mg,0
same,"Headache TEAE, participants",SAD 180 mg,0 n (%)
same,"Hypoaesthesia oral TEAE, events",SAD 180 mg,0
same,"Hypoaesthesia oral TEAE, participants",SAD 180 mg,0 n (%)
same,"Infections and infestations TEAE, events",SAD 180 mg,0
same,"Infections and infestations TEAE, participants",SAD 180 mg,0 n (%)
same,"Insomnia TEAE, events",SAD 180 mg,0
same,"Insomnia TEAE, participants",SAD 180 mg,0 n (%)
same,"Nasopharyngitis TEAE, events",SAD 180 mg,0
same,"Nasopharyngitis TEAE, participants",SAD 180 mg,0 n (%)
same,"Nervous system disorders TEAE, events",SAD 180 mg,0
same,"Nervous system disorders TEAE, participants",SAD 180 mg,0 n (%)
same,"Psychiatric disorders TEAE, events",SAD 180 mg,0
same,"Psychiatric disorders TEAE, participants",SAD 180 mg,0 n (%)
same,"Rash TEAE, events",SAD 180 mg,0
same,"Rash TEAE, participants",SAD 180 mg,0 n (%)
same,"Skin and subcutaneous tissue disorders TEAE, events",SAD 180 mg,0
same,"Skin and subcutaneous tissue disorders TEAE, participants",SAD 180 mg,0 n (%)
same,"Tooth infection TEAE, events",SAD 180 mg,0
same,"Tooth infection TEAE, participants",SAD 180 mg,0 n (%)
same,"Abdominal pain TEAE, events",SAD 400 mg,1
same,"Abdominal pain TEAE, participants",SAD 400 mg,1 (16.7) n (%)
same,"Any event TEAE, events",SAD 400 mg,4
same,"Any event TEAE, participants",SAD 400 mg,2 (33.3) n (%)
same,"Diarrhea TEAE, events",SAD 400 mg,0
same,"Diarrhea TEAE, participants",SAD 400 mg,0 n (%)
same,"Dysgeusia TEAE, events",SAD 400 mg,2
same,"Dysgeusia TEAE, participants",SAD 400 mg,2 (33.3) n (%)
same,"Gastrointestinal disorders TEAE, events",SAD 400 mg,1
same,"Gastrointestinal disorders TEAE, participants",SAD 400 mg,1 (16.7) n (%)
same,"Headache TEAE, events",SAD 400 mg,1
same,"Headache TEAE, participants",SAD 400 mg,1 (16.7) n (%)
same,"Hypoaesthesia oral TEAE, events",SAD 400 mg,0
same,"Hypoaesthesia oral TEAE, participants",SAD 400 mg,0 n (%)
same,"Infections and infestations TEAE, events",SAD 400 mg,0
same,"Infections and infestations TEAE, participants",SAD 400 mg,0 n (%)
same,"Insomnia TEAE, events",SAD 400 mg,0
same,"Insomnia TEAE, participants",SAD 400 mg,0 n (%)
same,"Nasopharyngitis TEAE, events",SAD 400 mg,0
same,"Nasopharyngitis TEAE, participants",SAD 400 mg,0 n (%)
same,"Nervous system disorders TEAE, events",SAD 400 mg,3
same,"Nervous system disorders TEAE, participants",SAD 400 mg,2 (33.3) n (%)
same,"Psychiatric disorders TEAE, events",SAD 400 mg,0
same,"Psychiatric disorders TEAE, participants",SAD 400 mg,0 n (%)
same,"Rash TEAE, events",SAD 400 mg,0
same,"Rash TEAE, participants",SAD 400 mg,0 n (%)
same,"Skin and subcutaneous tissue disorders TEAE, events",SAD 400 mg,0
same,"Skin and subcutaneous tissue disorders TEAE, participants",SAD 400 mg,0 n (%)
same,"Tooth infection TEAE, events",SAD 400 mg,0
same,"Tooth infection TEAE, participants",SAD 400 mg,0 n (%)
same,"Abdominal pain TEAE, events",SAD 600 mg,0
same,"Abdominal pain TEAE, participants",SAD 600 mg,0 n (%)
same,"Any event TEAE, events",SAD 600 mg,3
same,"Any event TEAE, participants",SAD 600 mg,2 (33.3) n (%)
same,"Diarrhea TEAE, events",SAD 600 mg,0
same,"Diarrhea TEAE, participants",SAD 600 mg,0 n (%)
same,"Dysgeusia TEAE, events",SAD 600 mg,0
same,"Dysgeusia TEAE, participants",SAD 600 mg,0 n (%)
same,"Gastrointestinal disorders TEAE, events",SAD 600 mg,1
same,"Gastrointestinal disorders TEAE, participants",SAD 600 mg,1 (16.7) n (%)
same,"Headache TEAE, events",SAD 600 mg,0
same,"Headache TEAE, participants",SAD 600 mg,0 n (%)
same,"Hypoaesthesia oral TEAE, events",SAD 600 mg,1
same,"Hypoaesthesia oral TEAE, participants",SAD 600 mg,1 (16.7) n (%)
same,"Infections and infestations TEAE, events",SAD 600 mg,1
same,"Infections and infestations TEAE, participants",SAD 600 mg,1 (16.7) n (%)
same,"Insomnia TEAE, events",SAD 600 mg,1
same,"Insomnia TEAE, participants",SAD 600 mg,1 (16.7) n (%)
same,"Nasopharyngitis TEAE, events",SAD 600 mg,1
same,"Nasopharyngitis TEAE, participants",SAD 600 mg,1 (16.7) n (%)
same,"Nervous system disorders TEAE, events",SAD 600 mg,0
same,"Nervous system disorders TEAE, participants",SAD 600 mg,0 n (%)
same,"Psychiatric disorders TEAE, events",SAD 600 mg,1
same,"Psychiatric disorders TEAE, participants",SAD 600 mg,1 (16.7) n (%)
same,"Rash TEAE, events",SAD 600 mg,0
same,"Rash TEAE, participants",SAD 600 mg,0 n (%)
same,"Skin and subcutaneous tissue disorders TEAE, events",SAD 600 mg,0
same,"Skin and subcutaneous tissue disorders TEAE, participants",SAD 600 mg,0 n (%)
same,"Tooth infection TEAE, events",SAD 600 mg,0
same,"Tooth infection TEAE, participants",SAD 600 mg,0 n (%)
same,participants with at least one TEAE,"SAD, all balinatunfib groups (five of 36)",13.9%
same,tolerability,all single oral doses (5–600 mg),well tolerated
